The test system of one assay is SF-539. Briefly: Antiproliferative activity against human CNS SF-539 cell line. It counts as functional. The procedure, abridged: (§1)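 Adherent lines grown in RPMI 1640 with 5% fetal bovine serum and 2 mM L-glutamine, plated at 5000–40 000 cells/well and preincubated 24 h. Five drug concentrations were added for 48 h at 37 °C. Cells were fixed with cold TCA (10% final), stained with sulforhodamine B, and read at 515 nm. GI50 is the concentration giving 50% reduction in net protein increase relative to time-zero wells.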

Another assay has as its system HCT-116. Briefly: Antiproliferative activity against human colon HCT116 cell line. The format is functional. The procedure, abridged: as §1
The test system of another assay is CCRF-CEM. Briefly: Antiproliferative activity against human leukemia CCRF-CEM cell line. It counts as functional. The procedure, abridged:
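Suspension leukemia line grown in RPMI 1640 with 5% fetal bovine serum and 2 mM L-glutamine and preincubated 24 h. Drug was given at five concentrations for 48 h at 37 °C. Settled cells were fixed with 80% TCA (16% final), stained with sulforhodamine B, and read at 515 nm. GI50 was set at 50% reduction in net protein increase versus time-zero wells.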

Another assay deals with HOP-62. Briefly: Antiproliferative activity against human lung HOP-62 cell line. The format is functional. The procedure, abridged:
as §1

The test system of another assay is UACC-62. Briefly: Antiproliferative activity against human melanoma UACC-62 cell line. It counts as functional. The procedure, abridged:
as §1

For a further assay, the system named is SN12C. Briefly: Antiproliferative activity against human renal SN12C cell line. It counts as functional. The procedure, abridged: as §1
The subject of another assay is DU-145. Briefly: Antiproliferative activity against human prostate DU-145 cell line. The format is functional. The procedure, abridged:
as §1

The nature of assay [1]: Mean graph midpoint for growth inhibition of all human cancer cells was determined. It counts as functional, Cancer cell lines. Set-up: unit: µM. The procedure, abridged: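 Average of GI50 values over about 55 cell lines from the 48-h sulforhodamine B growth assay. Test range was 10^-4 to 10^-8 M, and values beyond it were set to those limits. Compounds with a first MGM of 10 μM or less were tested a second time and a standard deviation was calculated.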

The target in another assay is Tubulin (Bos taurus, UniProt Q6B856+Q862F3). Briefly: Inhibition of tubulin polymerization was determined at 1.2 mg/mL concentration. The format is functional.
In a further assay the test system is OVCAR-3. Briefly: Antiproliferative activity against human ovarian OVCAR-3 cell line. It counts as functional. The procedure, abridged:
as §1

The subject of assay [2] is MDA-MB-435 (Homo sapiens). Briefly: Antiproliferative activity against human breast MDA-MB-435 cell line.

Sequence of Tubulin (Q6B856 whole entry): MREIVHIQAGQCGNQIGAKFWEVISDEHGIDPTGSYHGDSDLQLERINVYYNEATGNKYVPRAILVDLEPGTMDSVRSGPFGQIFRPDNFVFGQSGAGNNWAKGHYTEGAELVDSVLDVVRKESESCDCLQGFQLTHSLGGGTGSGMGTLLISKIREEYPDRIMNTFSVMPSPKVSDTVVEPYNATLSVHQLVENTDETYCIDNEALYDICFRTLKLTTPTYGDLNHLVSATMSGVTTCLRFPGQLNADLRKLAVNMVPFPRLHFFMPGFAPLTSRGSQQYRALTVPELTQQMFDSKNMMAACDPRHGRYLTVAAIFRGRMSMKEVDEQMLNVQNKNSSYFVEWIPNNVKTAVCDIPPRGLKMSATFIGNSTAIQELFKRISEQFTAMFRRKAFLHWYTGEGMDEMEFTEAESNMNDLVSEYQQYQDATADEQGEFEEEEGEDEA
Sequence of Tubulin (Q862F3 whole entry): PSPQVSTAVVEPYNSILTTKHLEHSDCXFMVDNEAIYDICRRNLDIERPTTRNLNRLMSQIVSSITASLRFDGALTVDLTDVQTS

One may read the GI50 as the concentration at which growth is held to half of that of the control. By IC50 is commonly meant the concentration that inhibits the measured activity by half. Take `O=C(NCCc1ccc(F)cc1)c1cc(/C=C\c2cc(O)ccc2O)ccc1O`: the GI50 is 3800 nM in the assay with SF-539; 3800 nM in the assay with HCT-116; 1300 nM in the assay on CCRF-CEM; 6300 nM in the assay with HOP-62; 2300 nM with UACC-62; 4000 nM with SN12C. Besides, the GI50 in the assay on DU-145 came to 15200 nM; in the assay with OVCAR-3 it was 2100 nM; in assay [2], 12900 nM. In [1], the MGM worked out at 3.5. This molecule registered an IC50 against Tubulin of 4200 nM.
Turning to `O=C(NCCc1ccc(F)cc1)c1cc(CCc2cc(O)ccc2O)ccc1O`, the GI50 was 1800 nM in the assay with SF-539; 1000 nM in the assay on HCT-116; 400 nM with CCRF-CEM; 2600 nM in the assay on HOP-62; 2800 nM in the assay with UACC-62; 2100 nM in the assay on SN12C. Moreover, the GI50 in the assay with DU-145 is 8000 nM; with OVCAR-3, 1000 nM; in assay [2], 2300 nM. Also, in assay [1], the MGM is reported as 2.8. In addition, inhibition against Tubulin was half-maximal at 9700 nM (IC50).

The values above are taken from ChEMBL document CHEMBL1136777, “Synthesis, anticancer activity, and inhibition of tubulin polymerization by conformationally restricted analogues of lavendustin A” (J Med Chem, 2003).
